Results: ChEMBL document CHEMBL3813637, “Synthesis and Antiproliferative and Metabolic Evaluations of Novel Securinine Derivatives” (ACS Med Chem Lett, 2016)

System: not listed separately
Test: Antiproliferative activity against human HCT116 cells assessed as reduction in cell viability at 20 uM after 72 hrs by ATPlite assay
Assay type: functional
Settings: HCT-116, 72 h, read-out: GI
Method in brief: (§1)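 HCT-116 human colon cancer cells exposed to compound for 72 h at 20, 10 or 1 μM. Growth inhibition is expressed as percentage relative to nontreated cells.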

Compound	inhibition of growth at 20 µM
COc1ccc(C#CC2=C[C@@H]3C[C@@]4(OC(=O)C=C24)[C@H]2CCCCN32)cc1	100%
CC(C)(C)C#CC1=C[C@@H]2C[C@@]3(OC(=O)C=C13)[C@H]1CCCCN21	100%
CC(C)(C)c1ccc(C2=C[C@@H]3C[C@@]4(OC(=O)C=C24)[C@H]2CCCCN32)cc1	30.6%
CC(C)(C)OC(=O)NCC#CC1=C[C@@H]2C[C@@]3(OC(=O)C=C13)[C@H]1CCCCN21	100%
O=C1C=C2C(c3ccc(F)cc3)=C[C@@H]3C[C@@]2(O1)[C@H]1CCCCN31	24%
CC(C)(C)OC(=O)NC1CCC(C#CC2=C[C@@H]3C[C@@]4(OC(=O)C=C24)[C@H]2CCCCN32)CC1 (stereo partly specified)	100%
CC(C)(O)C#CC1=C[C@@H]2C[C@@]3(OC(=O)C=C13)[C@H]1CCCCN21	97.7%
Cc1cccc(C2=C[C@@H]3C[C@@]4(OC(=O)C=C24)[C@H]2CCCCN32)c1	33.8%

System: not listed separately
Test: Antiproliferative activity against human HCT116 cells assessed as reduction in cell viability after 72 hrs by ATPlite assay
Assay type: functional, cell-based
Settings: HCT-116, 72 h
Method in brief: (§2)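 IC50 determined in human cancer cell lines (HCT-116, A-375 melanoma, HL-60, A-549). Camptothecin and etoposide served as reference compounds.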

Compound	IC50
COc1cc([C@@H]2c3cc4c(cc3[C@@H](O[C@@H]3O[C@@H]5CO[C@@H](C)O[C@H]5[C@H](O)[C@H]3O)[C@H]3COC(=O)[C@H]23)OCO4)cc(OC)c1O [ETOPOSIDE]	> 10000 nM
CC[C@@]1(O)C(=O)OCc2c1cc1n(c2=O)Cc2cc3ccccc3nc2-1 [CAMPTOTHECIN]	3 nM
COc1ccc(C#CC2=C[C@@H]3C[C@@]4(OC(=O)C=C24)[C@H]2CCCCN32)cc1	340 nM
CC(C)(C)OC(=O)NCC#CC1=C[C@@H]2C[C@@]3(OC(=O)C=C13)[C@H]1CCCCN21	1660 nM

System: Plasma
Test: Metabolic stability in mouse plasma at 5 uM after 2 hrs by ZQ-LC-MS analysis
Assay type: ADME, cell-free
Settings: not given
Method in brief: (§3)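 Compounds were incubated in rat, mouse and human plasma for 120 min at 37 °C. The result is reported as the percentage of parent compound remaining.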

Stability	Compound
Unstable	COc1ccc(C#CC2=C[C@@H]3C[C@@]4(OC(=O)C=C24)[C@H]2CCCCN32)cc1

System: not listed separately
Test: Antiproliferative activity against human HCT116 cells assessed as reduction in cell viability at 10 uM after 72 hrs by ATPlite assay
Assay type: functional
Settings: HCT-116, 72 h, read-out: GI
Method in brief: as §1

Compound	inhibition of growth at 10 µM
COc1ccc(C#CC2=C[C@@H]3C[C@@]4(OC(=O)C=C24)[C@H]2CCCCN32)cc1	100%
CC(C)(C)C#CC1=C[C@@H]2C[C@@]3(OC(=O)C=C13)[C@H]1CCCCN21	98.8%
CC(C)(C)c1ccc(C2=C[C@@H]3C[C@@]4(OC(=O)C=C24)[C@H]2CCCCN32)cc1	9.7%
CC(C)(C)OC(=O)NCC#CC1=C[C@@H]2C[C@@]3(OC(=O)C=C13)[C@H]1CCCCN21	100%
O=C1C=C2C(c3ccc(F)cc3)=C[C@@H]3C[C@@]2(O1)[C@H]1CCCCN31	9.9%
CC(C)(C)OC(=O)NC1CCC(C#CC2=C[C@@H]3C[C@@]4(OC(=O)C=C24)[C@H]2CCCCN32)CC1 (stereo partly specified)	100%
CC(C)(O)C#CC1=C[C@@H]2C[C@@]3(OC(=O)C=C13)[C@H]1CCCCN21	91.6%
Cc1cccc(C2=C[C@@H]3C[C@@]4(OC(=O)C=C24)[C@H]2CCCCN32)c1	15.6%

System: not listed separately
Test: Antiproliferative activity against human HL60 cells assessed as reduction in cell viability after 72 hrs by ATPlite assay
Assay type: functional, cell-based
Settings: HL-60, 72 h
Method in brief: as §2

Compound	IC50
COc1cc([C@@H]2c3cc4c(cc3[C@@H](O[C@@H]3O[C@@H]5CO[C@@H](C)O[C@H]5[C@H](O)[C@H]3O)[C@H]3COC(=O)[C@H]23)OCO4)cc(OC)c1O [ETOPOSIDE]	860 nM
CC[C@@]1(O)C(=O)OCc2c1cc1n(c2=O)Cc2cc3ccccc3nc2-1 [CAMPTOTHECIN]	35 nM
COc1ccc(C#CC2=C[C@@H]3C[C@@]4(OC(=O)C=C24)[C@H]2CCCCN32)cc1	660 nM
CC(C)(C)OC(=O)NCC#CC1=C[C@@H]2C[C@@]3(OC(=O)C=C13)[C@H]1CCCCN21	5000 nM

System: A549
Test: Antiproliferative activity against human A549 cells assessed as reduction in cell viability after 72 hrs by ATPlite assay
Assay type: functional, cell-based
Settings: A549, 72 h
Method in brief: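 IC50 values were determined on a panel of four human cancer lines (HCT-116, A-549, HL-60, A-375), with camptothecin and etoposide as reference compounds.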

IC50	Compound
290 nM	COc1ccc(C#CC2=C[C@@H]3C[C@@]4(OC(=O)C=C24)[C@H]2CCCCN32)cc1
2640 nM	CC(C)(C)OC(=O)NCC#CC1=C[C@@H]2C[C@@]3(OC(=O)C=C13)[C@H]1CCCCN21

Compound	IC50
CC[C@@]1(O)C(=O)OCc2c1cc1n(c2=O)Cc2cc3ccccc3nc2-1 [CAMPTOTHECIN]	9 nM

System: Plasma
Test: Metabolic stability in rat plasma at 5 uM after 2 hrs by ZQ-LC-MS analysis
Assay type: ADME, cell-free
Settings: not given
Method in brief: as §3

Stability	Compound
Unstable	COc1ccc(C#CC2=C[C@@H]3C[C@@]4(OC(=O)C=C24)[C@H]2CCCCN32)cc1

System: A-375
Test: Antiproliferative activity against human A375 cells assessed as reduction in cell viability after 72 hrs by ATPlite assay
Assay type: functional, cell-based
Settings: A-375, 72 h
Method in brief: as §2

IC50	Compound
60 nM	COc1ccc(C#CC2=C[C@@H]3C[C@@]4(OC(=O)C=C24)[C@H]2CCCCN32)cc1
360 nM	CC(C)(C)OC(=O)NCC#CC1=C[C@@H]2C[C@@]3(OC(=O)C=C13)[C@H]1CCCCN21

Compound	IC50
CC[C@@]1(O)C(=O)OCc2c1cc1n(c2=O)Cc2cc3ccccc3nc2-1 [CAMPTOTHECIN]	13 nM

System: not listed separately
Test: Antiproliferative activity against human HCT116 cells assessed as reduction in cell viability at 1 uM after 72 hrs by ATPlite assay
Assay type: functional
Settings: HCT-116, 72 h, read-out: GI
Method in brief: as §1

Compound	inhibition of growth at 1 µM
COc1ccc(C#CC2=C[C@@H]3C[C@@]4(OC(=O)C=C24)[C@H]2CCCCN32)cc1	98.3%
CC(C)(C)C#CC1=C[C@@H]2C[C@@]3(OC(=O)C=C13)[C@H]1CCCCN21	25.2%
CC(C)(C)c1ccc(C2=C[C@@H]3C[C@@]4(OC(=O)C=C24)[C@H]2CCCCN32)cc1	0.9%
CC(C)(C)OC(=O)NCC#CC1=C[C@@H]2C[C@@]3(OC(=O)C=C13)[C@H]1CCCCN21	79.3%
O=C1C=C2C(c3ccc(F)cc3)=C[C@@H]3C[C@@]2(O1)[C@H]1CCCCN31	2.1%
CC(C)(C)OC(=O)NC1CCC(C#CC2=C[C@@H]3C[C@@]4(OC(=O)C=C24)[C@H]2CCCCN32)CC1 (stereo partly specified)	93.4%
CC(C)(O)C#CC1=C[C@@H]2C[C@@]3(OC(=O)C=C13)[C@H]1CCCCN21	10.3%
Cc1cccc(C2=C[C@@H]3C[C@@]4(OC(=O)C=C24)[C@H]2CCCCN32)c1	5.7%

System: Plasma
Test: Metabolic stability in human plasma at 5 uM after 2 hrs by ZQ-LC-MS analysis
Assay type: ADME, cell-free
Settings: not given
Method in brief: as §3

Stability	Compound
Unstable	COc1ccc(C#CC2=C[C@@H]3C[C@@]4(OC(=O)C=C24)[C@H]2CCCCN32)cc1
